Source: PubChem
ASAP1 inh: inhibitors of human ASAP1 ArfGAP activity, primary screen, biochemical, fluorescence polarization | ASAP1-stimulated ARF1 GTP hydrolysis, GDP FP detection | inhibition, % at 16.5 µM | actives 0.19% (n = 360,000); in the data active means inhibition above about 25%;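 further: 0% = vehicle with enzyme and substrate and 100% = no enzyme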
NR1D1 modulator: modulators of Rev-erb alpha DNA binding, primary screen, biochemical, FITC-DNA, fluorescence polarization, uHTS. AID 1259318, 2017. Rev-erbα–FITC-DNA binding, 90 min. Nuclear receptor subfamily 1 group D member 1 (Homo sapiens), P20393. actives 0.79% (n = 370,000). activity, % at 10 µM;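 active means activity above about 14%, limit read from the data; passing the limit was not always enough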;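 further: 0% = DMSO wells with 35 nM protein and 100% = DMSO wells with 750 nM protein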
MsrA inhibitor: bovine MsrA enzyme inhibitors, primary screen, biochemical, absorbance, HTS; inhibition, % at 15.5 µM; actives 0.75% (n = 360,000); purified bovine MsrA, absorbance read-out; Methionine sulfoxide reductase A (Bos taurus); in the data active means inhibition above about 4.5%;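 further: 0% = vehicle wells with enzyme and 100% = reference inhibitor wells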
HGIII-sPLA2 inh: human group III sPLA2 inhibitors, primary screen, biochemical, QFRET, BODIPY PC-A2 liposome substrate | QFRET BODIPY PC-A2 liposome hydrolysis, fluorescence | inhibition, % at 12.2 µM | actives 0.56% (n = 370,000) | AID 743126, 2013;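 active means inhibition above mean plus 3 SD of compounds lying within the high and low control bounds, cut at about 19% in these data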;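 further: 0% = median of test compound wells and 100% = no enzyme DMSO wells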
Target sequence (Q9NZ20 whole entry, looked up): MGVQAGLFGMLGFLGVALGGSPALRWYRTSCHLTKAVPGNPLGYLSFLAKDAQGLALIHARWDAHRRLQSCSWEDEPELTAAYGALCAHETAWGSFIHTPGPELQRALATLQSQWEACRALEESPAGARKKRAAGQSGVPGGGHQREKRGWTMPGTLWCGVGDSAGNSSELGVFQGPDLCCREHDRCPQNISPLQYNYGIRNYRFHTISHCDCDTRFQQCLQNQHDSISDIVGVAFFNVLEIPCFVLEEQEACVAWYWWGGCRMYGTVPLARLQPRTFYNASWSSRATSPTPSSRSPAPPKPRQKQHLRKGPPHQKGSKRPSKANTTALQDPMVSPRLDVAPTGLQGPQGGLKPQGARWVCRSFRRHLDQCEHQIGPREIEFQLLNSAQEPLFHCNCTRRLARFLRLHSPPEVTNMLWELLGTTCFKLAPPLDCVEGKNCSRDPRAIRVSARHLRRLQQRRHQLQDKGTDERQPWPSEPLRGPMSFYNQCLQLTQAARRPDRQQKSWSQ
ARFGAP1 inhibitor: inhibitors of rat ARFGAP1 GAP activity, primary screen, biochemical, fluorescence polarization, GDP tracer. ADP-ribosylation factor GTPase-activating protein 1 (Rattus norvegicus), Q62848. Arfgap1-stimulated ARF1 GTP hydrolysis, GDP FP detection. inhibition, % at 16.5 µM. actives 0.26% (n = 360,000). AID 651572, 2012;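 active means inhibition above a per-plate limit, mean inhibition of low control wells plus 3 SD, cut at about 25% in these data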;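 further: 0% = DMSO wells with enzyme and 100% = wells lacking Arfgap1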
Target sequence (Q62848 1-136 limits assumed): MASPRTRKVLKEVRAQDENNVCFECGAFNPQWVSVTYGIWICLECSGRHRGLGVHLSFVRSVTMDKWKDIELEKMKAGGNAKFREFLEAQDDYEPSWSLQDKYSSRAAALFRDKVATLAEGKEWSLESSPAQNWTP
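system = rat Arfgap1 catalytic domain, aa 1-136 | technique = FP, GDP Alexa 633 tracer displaced from anti-GDP antibody, 620/688 nm | compound = one concentration, 16.5 µM, DMSO 1.26% | medium = HEPES-based buffer, pH 7.5 | timing = compound-enzyme preincubation 20 min, reaction 120 min, detection 60 min, 25 °C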
MsrA act: bovine MsrA enzyme activators, primary screen, biochemical, absorbance, HTS. purified bovine MsrA, absorbance read-out. activation, % at 10.6 µM. actives 0.3% (n = 360,000); in the data active means activation above about 7.5%;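 further: 0% = vehicle and 100% = reference activator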
ASAP1 inh confirm: ASAP1 GAP activity inhibitors, confirmation, biochemical, fluorescence polarization, human, triplicate; ASAP1-stimulated Arf1 GTPase, GDP fluorescence polarization; inhibition, % at 16.5 µM; shares compounds with ASAP1 inh; actives 37% (n = 620);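 active means mean inhibition over triplicates exceeds the hit threshold derived for the earlier primary screening run, cut at about 25% in these data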
ARFGAP1 confirm: ARFGAP1 inhibitor hit confirmation, biochemical, fluorescence polarization, triplicate; shares compounds with ARFGAP1 inhibitor; ARFGAP1-stimulated ARF1 GTP hydrolysis, GDP tracer FP; inhibition, % at 16.5 µM; actives 30% (n = 890); AID 651608, 2012;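 active means average inhibition over triplicates above the hit cutoff set in the earlier primary screen, cut at about 25% in these data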;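 further: 0% = Arfgap1 plus ARF1-GTP with DMSO and 100% = wells lacking Arfgap1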
* = called active by the depositor; . = not tested or not shown; + = active, no number. Sampled rows, rich in hits. Any-hit rate of the full collection: about 2.7%.

SMILES | ASAP1 inh | NR1D1 modulator | MsrA inhibitor | HGIII-sPLA2 inh | ARFGAP1 inhibitor | MsrA act | ASAP1 inh confirm | ARFGAP1 confirm
CCN1CCN(Cc2ccc(NC(=O)c3cccc(-c4ccc5nc(NC(=O)C6CC6)sc5n4)c3)cc2C(F)(F)F)CC1 | 27.4* | 5.8 | 0.8 | -13.7 | 57.0* | . | 40.2* | 50.6*
COc1ccc(S[C@]2(C(=O)N3CCOCC3)CC(=O)N(C(=O)/C=C/c3ccccc3)[C@@H]2c2ccc(OC)cc2)cc1 | . | -2.4 | . | -6.1 | . | . | . | .
O=S(=O)(Cc1ccc(Cl)cc1)N1CCCCCC1 | 0.1 | 4.0 | -0.6 | 1.8 | 2.8 | -1.2 | . | .
CCN1C(=O)/C(=C/C=C2/Sc3ccccc3N2CCO)SC1=S | -5.2 | 14.2 | -1.8 | 0.5 | 13.6 | 0.0 | . | .
CC1(C)CC2CN(Cc3ccccc3)S(=O)(=O)N2C1 (centres undefined) | . | -0.6 | . | 0.2 | . | . | . | .
C=CCN1[C@@H](C)COc2cc(N3CCCC3)ccc2S1(=O)=O | . | -2.2 | . | 1.0 | . | . | . | .
NC(=O)Cc1nc(-c2ccc(F)cc2)cs1 | -17.7 | -2.7 | 0.5 | -4.2 | -10.1 | -0.8 | . | .
O=C(O)c1ccc(Nc2nc(-c3cc4ccccc4oc3=O)cs2)cc1O | 25.2* | -3.2 | 2.7 | -21.5 | 26.7* | -6.1 | 33.1* | 44.8*
COC(=O)CSc1nnc2n(-c3ccc(OC)cc3)c(=O)c3c4c(sc3n12)CCCCC4 | 39.0* | 0.1 | -0.6 | -5.8 | 62.1* | -1.1 | 42.1* | 74.6*
C[C@H]1[C@@H](NC(=O)Cc2ccsc2)CC[C@@]23CCCN2C(=O)CCC[C@@H]13 | . | 2.2 | . | 0.8 | . | . | . | .
CCC(/C=C1\Sc2ccc(OC)cc2N1CCO)=C\c1sc2ccc(OC)cc2[n+]1CCO | 31.9* | -2.6 | 0.1 | -5.0 | 41.8* | -4.2 | 35.2* | 25.1*
COc1ccc(NC(=O)/C(C#N)=C\c2ccc(-c3cccc(C(=O)O)c3C)o2)cc1 | 5.7 | 0.9 | 2.9 | 2.4 | 7.1 | -4.1 | . | .
Cc1ccc(-n2c(Cc3cccs3)nnc2SCc2ccc(C#N)cc2)cc1 | . | -7.9 | . | 2.8 | . | . | . | .
COC(=O)c1cc2c(c3c4cc(F)ccc4n(S(=O)(=O)c4cccc(C)c4)c13)C(=O)N(Cc1ccccc1OC)C2 | -6.3 | 6.4 | 0.5 | -0.5 | 0.9 | . | . | .
CCN(CC)CCOC(=O)c1ccc(N/C=C(/C#N)c2nc(-c3ccc(OC)cc3)cs2)cc1 | 48.5* | 0.3 | -0.3 | -11.1 | 27.8* | 1.2 | 51.4* | 55.0*
CN(C)CCNC(=O)c1cccc(-c2cnc3c(NC=O)cc(/C=C/c4ccccc4)cn23)c1 | 42.0* | -4.6 | 0.4 | -27.1 | 34.5* | -0.8 | 36.7* | 44.7*
COc1ccc(CN2CN3CCc4ccccc4C3CS2(=O)=O)cc1 (centres undefined) | . | -3.1 | . | 11.6 | . | . | . | .
CN1\C(=C/C=C/C=C/C=[N+](C)C)C(C)(C)c2ccccc21 | 54.9* | -17.4 | -1.7 | 8.8 | 46.7* | -4.1 | 41.4* | 37.4*
Cc1ccc2nc(SCC(=O)N3CCC(Cc4ccccc4)CC3)nc(=O)n2c1 | 26.2* | -1.2 | 2.2 | -4.5 | 59.1* | -2.7 | 40.6* | 68.0*
CC(=O)Nc1ccc(NC(=S)NC(=O)c2cc3ccccc3o2)cc1 | -7.0 | -2.6 | 1.7 | 11.0 | 16.6 | -6.1 | . | .
CCCCOc1cccc2c(=O)n(CC(=O)Nc3ccc4c(c3)OCCO4)ccc12 | 34.5* | -9.2 | -0.8 | -2.2 | 25.2* | -5.9 | 34.1* | 38.3*
O=c1c(Cl)c(N/N=C/c2ccc(Br)cc2)cnn1-c1ccccc1 | 42.2* | -18.6 | 0.1 | 1.1 | 43.7* | -11.4 | 32.5* | 64.6*
COc1ccc(NC(=S)NC(=O)/C=C/c2ccc(F)cc2)cc1 | -12.7 | -1.8 | -1.5 | -0.8 | -14.9 | -2.7 | . | .
COc1ccc(N2CCN(C(=S)NCc3ccccc3)CC2)cc1 | 37.4* | -7.2 | 1.0 | -23.8 | 38.3* | -1.3 | 7.4 | 6.4
Cc1cc2cc(CNC(=O)Nc3ccc(Cl)c(Cl)c3)ccc2n1C | 42.0* | 9.0 | 0.2 | 9.1 | 73.7* | 0.4 | 14.4 | 7.6
SMILES | ASAP1 inh | NR1D1 modulator | MsrA inhibitor | HGIII-sPLA2 inh | ARFGAP1 inhibitor | MsrA act | ASAP1 inh confirm | ARFGAP1 confirm
O=C1N=C(N2CCOCC2)S/C1=C/c1ccc(-c2ccc(F)cc2)o1 | 33.5* | 10.9 | -0.6 | -0.5 | 29.6* | -4.2 | 57.5* | 49.3*
Cn1cccc1C(=O)N1CCN(S(=O)(=O)c2ccc(C(C)(C)C)cc2)CC1 | . | 2.7 | . | -8.1 | . | . | . | .
COc1ccccc1-c1csc(-n2ncc(C#N)c2N)n1 | 41.1* | -16.0 | -0.3 | 1.2 | 39.3* | -2.2 | 66.5* | 110.9*
Cc1nn(-c2ccccc2)c(C)c1/C=N/NC(=O)c1cc(C(C)(C)C)[nH]n1 | 3.3 | 2.3 | -0.5 | -7.2 | -3.6 | 2.0 | . | .
O=C(CSc1ccc(-c2ccc3c(c2)OCO3)nn1)Nc1nccs1 | 132.1* | -9.6 | -0.8 | 1.2 | 46.5* | -4.1 | 74.8* | 134.5*
COc1ccc(/C=N\NC(=O)c2ccc([N+](=O)[O-])cc2)cc1COc1c(F)c(F)cc(F)c1F | 51.7* | -9.4 | 1.1 | -0.9 | 81.6* | -3.8 | 58.4* | 98.8*
CN1/C(=C\C=C2/SC(=S)N(CC(=O)O)C2=O)C(C)(C)c2ccccc21 | 2.8 | -13.9 | 0.6 | -182.8 | 13.1 | -6.6 | . | .
CC(=O)Nc1ccc(NC(=O)c2ccc(-c3ccc([N+](=O)[O-])cc3)o2)cc1 | 129.8* | -23.0 | 0.5 | 4.0 | 62.1* | -5.5 | 164.5* | +
COc1ccc2cc([C@H](C)CO)ccc2c1 | . | 1.4 | . | . | . | . | . | .
COc1ccc(NC(=O)c2cccc3c(-c4cccnc4)coc23)cc1 | 32.5* | -9.3 | 1.1 | 7.6 | 26.1* | -2.2 | 17.7 | 14.4
